Results on one compound are retold here after ChEMBL document CHEMBL1154693, “Discovery of trans-4-[1-[[2,5-Dichloro-4-(1-methyl-3-indolylcarboxamido)phenyl]acetyl]-(4S)-methoxy-(2S)-pyrrolidinylmethoxy]cyclohexanecarboxylic acid: an orally active, selective very late antigen-4 antagonist” (J Med Chem, 2009).

Each structure is given as a SMILES string.

Data set [1] is described as follows: Half life in Sprague-Dawley rat at 10 mg/kg, iv. Format: ADME, organism-based. Details: dose 10 mg/kg, route intravenous. The conditions noted are these: in vivo.
The nature of the next data set: in vivo. The conditions noted are these: rat, plasma.
The target in data set [2] is Integrin alpha-4/beta-7 (Homo sapiens) (UniProt P13612+P26010). The conditions noted are these: at 4 µg/mL.
Data set [3] has as its target T1, Integrin alpha-4/beta-1 (Homo sapiens, UniProt P05556+P13612). Kind of data set: Inhibition of europium labeled human VCAM1/Fc chimera binding to human VLA-4 alpha-4-beta-1 expressed in Chinese hamster 4B4 cells by fluorimetric assay. It is filed as cell-based.
Data set [4] is described as follows: Clearance in Sprague-Dawley rat at 10 mg/kg, iv. It is filed as ADME, organism-based. On the set-up: dose 10 mg/kg, route intravenous. The conditions noted are these: in vivo.
Data set [5] in a line: Protein binding in plasma.
Data set [6] can be described thus: Drug level in BALB/c mouse serum at 10 mg/kg, po after 15 mins. It is filed as ADME, organism-based. Details: dose 10 mg/kg, route oral. The conditions noted are these: read-out: Drug uptake. Summed up: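 Serum (final 0.01-10%) assayed in the VLA-4/VCAM-1 binding assay, and concentration estimated from a calibration curve of compound spiked into untreated mouse serum.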

The nature of data set [7]: Oral bioavailability in rat. Conditions: in vivo.
Data set [8] has as its target T1, Integrin alpha-4/beta-1. The data set is described as follows: Inhibition of europium labeled human VCAM1/Fc chimera binding to human VLA-4 alpha-4-beta-1 expressed in Chinese hamster 4B4 cells in presence of 3% HSA by fluorimetric assay. Format: cell-based. Summed up: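 CHO-K1 4B4 cells transfected with human α4 and β1, plated at 3 × 10⁵ cells/mL and cultured 2 days, washed with HEPES pH 7.5 buffer containing Ca, Mg, Mn. Compound plus Eu-labeled human VCAM-1/Fc (final 1 nM), with or without human serum albumin, 60 min at room temperature; washed, Eu time-resolved fluorescence read; duplicates.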

Data set [9] can be described thus: Volume of distribution at steady state in Sprague-Dawley rat at 10 mg/kg, iv. On the set-up: dose 10 mg/kg, route intravenous. It is filed as ADME, organism-based. Conditions: in vivo, read-out: Vdss.

T1 sequence (P05556 whole entry): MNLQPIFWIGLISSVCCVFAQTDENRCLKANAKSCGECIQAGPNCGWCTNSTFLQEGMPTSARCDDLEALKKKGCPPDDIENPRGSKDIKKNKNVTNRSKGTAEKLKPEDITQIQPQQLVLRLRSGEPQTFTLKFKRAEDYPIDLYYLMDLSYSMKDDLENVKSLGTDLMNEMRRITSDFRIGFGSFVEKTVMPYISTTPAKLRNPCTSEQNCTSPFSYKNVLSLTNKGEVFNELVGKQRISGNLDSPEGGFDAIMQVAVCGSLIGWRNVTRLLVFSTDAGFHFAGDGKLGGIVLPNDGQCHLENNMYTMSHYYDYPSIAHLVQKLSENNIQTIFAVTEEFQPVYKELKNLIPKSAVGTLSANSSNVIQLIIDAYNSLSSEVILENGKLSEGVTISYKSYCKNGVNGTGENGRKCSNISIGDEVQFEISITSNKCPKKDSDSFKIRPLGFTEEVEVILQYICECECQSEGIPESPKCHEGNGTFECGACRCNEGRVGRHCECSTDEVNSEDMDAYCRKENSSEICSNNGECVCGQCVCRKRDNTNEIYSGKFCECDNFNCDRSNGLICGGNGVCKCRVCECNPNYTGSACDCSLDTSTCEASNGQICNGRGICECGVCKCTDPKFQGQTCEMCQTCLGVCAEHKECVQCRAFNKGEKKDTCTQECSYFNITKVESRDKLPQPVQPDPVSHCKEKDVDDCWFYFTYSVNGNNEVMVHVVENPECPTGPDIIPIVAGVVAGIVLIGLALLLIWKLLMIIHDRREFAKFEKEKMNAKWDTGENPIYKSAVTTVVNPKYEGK
T1 sequence (P13612 whole entry): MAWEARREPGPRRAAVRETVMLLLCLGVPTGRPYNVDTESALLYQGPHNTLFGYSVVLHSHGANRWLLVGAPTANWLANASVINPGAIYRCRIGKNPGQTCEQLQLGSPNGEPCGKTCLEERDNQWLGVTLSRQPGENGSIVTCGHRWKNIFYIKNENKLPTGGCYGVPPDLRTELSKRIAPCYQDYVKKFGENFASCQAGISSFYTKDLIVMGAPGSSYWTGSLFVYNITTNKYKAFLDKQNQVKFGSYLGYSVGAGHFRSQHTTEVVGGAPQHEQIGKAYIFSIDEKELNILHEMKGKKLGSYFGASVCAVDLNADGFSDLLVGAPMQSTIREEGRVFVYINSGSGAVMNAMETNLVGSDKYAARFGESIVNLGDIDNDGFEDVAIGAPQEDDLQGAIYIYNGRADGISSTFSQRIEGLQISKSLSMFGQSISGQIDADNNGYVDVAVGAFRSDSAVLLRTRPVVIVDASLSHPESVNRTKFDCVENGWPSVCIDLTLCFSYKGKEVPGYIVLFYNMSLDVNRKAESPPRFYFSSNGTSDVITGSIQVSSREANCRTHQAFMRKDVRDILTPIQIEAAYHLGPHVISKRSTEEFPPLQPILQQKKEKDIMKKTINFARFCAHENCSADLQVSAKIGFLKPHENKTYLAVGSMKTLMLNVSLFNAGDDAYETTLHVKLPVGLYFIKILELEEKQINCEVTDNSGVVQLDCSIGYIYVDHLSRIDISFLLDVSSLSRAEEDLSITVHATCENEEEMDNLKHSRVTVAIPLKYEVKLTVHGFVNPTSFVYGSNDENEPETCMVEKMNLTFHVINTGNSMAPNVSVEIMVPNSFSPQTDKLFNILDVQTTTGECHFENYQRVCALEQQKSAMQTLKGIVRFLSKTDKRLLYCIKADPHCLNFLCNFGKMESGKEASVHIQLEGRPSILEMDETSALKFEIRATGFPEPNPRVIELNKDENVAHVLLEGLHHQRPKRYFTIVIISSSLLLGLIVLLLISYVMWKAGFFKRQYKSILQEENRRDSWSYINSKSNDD

Usually half-life stands for the time needed for the level to fall by half in the phase considered. A low value points to fast loss. What is called clearance is the volume of plasma or blood freed of the substance per unit of time. Low readings indicate a low capacity for elimination, high ones a high capacity for elimination. In general, inhibition refers to the relative decrease from the control value, in per cent. The low end stands for a response near the control, the high end for a response far below the control. As usually defined, the IC50 is the concentration at which inhibition is half-maximal. One may read the fraction unbound as the share of the substance not bound to proteins or other matrix. As a reminder, the bioavailability is the share of a dose that reaches the circulation, judged against a reference dose that is usually intravenous. The low end stands for little systemic uptake, the high end for much systemic uptake. For `Cc1ccccc1Nc1nc2ccc(CC(=O)N3C[C@@H](F)C[C@H]3CO[C@H]3CC[C@H](C(=O)O)CC3)cc2o1`, in [1], the half-life was 48 min. Besides, the clearance (in “in vivo”; in [4]) was 12.2 mL/min/kg throughout. This compound also gave an inhibition in [2] of 46%. Moreover, the IC50 at Integrin alpha-4/beta-1 [3] was 2.8 nM; on Integrin alpha-4/beta-1 [8], 45 nM. In data set [5], this compound gave a fraction unbound of 0.03. The concentration at 0.25 h in data set [6] turned out to be 373 ng/mL. For the same compound, in data set [7], the bioavailability worked out at 24%. In addition, the Vd in data set [9] was determined as 0.317 L/kg.
